According to ChEMBL document CHEMBL1144304, “Benzimidazole derivatives as novel nonpeptide luteinizing hormone-releasing hormone (LHRH) antagonists. Part 1: Benzimidazole-5-sulfonamides” (Bioorg Med Chem Lett, 2005):

Columns and labels:
[1] = molecular target: T1, Gonadotropin-releasing hormone receptor (Rattus norvegicus, UniProt P30969); assay: Inhibitory concentration towards rat leutinizing releasing hormone receptor
T1 sequence (P30969 whole entry): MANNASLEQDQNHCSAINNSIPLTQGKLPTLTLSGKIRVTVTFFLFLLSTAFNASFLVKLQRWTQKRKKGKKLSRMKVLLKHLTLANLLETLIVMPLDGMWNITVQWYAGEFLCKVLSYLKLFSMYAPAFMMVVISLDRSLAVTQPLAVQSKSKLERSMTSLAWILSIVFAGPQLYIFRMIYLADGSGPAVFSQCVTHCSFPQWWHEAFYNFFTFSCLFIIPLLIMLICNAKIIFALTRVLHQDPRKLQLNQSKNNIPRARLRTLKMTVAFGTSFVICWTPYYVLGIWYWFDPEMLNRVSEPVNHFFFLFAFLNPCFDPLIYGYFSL
How it was run: (§1)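 CHO cells transfected with human or rat LHRH receptor cDNA, loaded with Fluo-3 AM and preincubated 20 min at 25 °C with varying compound concentrations. Stimulated with LHRH (10 nM for human-receptor cells, 1 nM for rat-receptor cells). Intracellular calcium fluorescence read; inhibition from integral ratio (actual/initial fluorescence). IC50 is the mean of at least two experiments, each in triplicate.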

[2] = molecular target: T2, Gonadotropin-releasing hormone receptor (Homo sapiens, UniProt P30968); assay: Inhibitory concentration towards human leutinizing releasing hormone receptor; how it was run: as §1
T2 sequence (P30968 whole entry): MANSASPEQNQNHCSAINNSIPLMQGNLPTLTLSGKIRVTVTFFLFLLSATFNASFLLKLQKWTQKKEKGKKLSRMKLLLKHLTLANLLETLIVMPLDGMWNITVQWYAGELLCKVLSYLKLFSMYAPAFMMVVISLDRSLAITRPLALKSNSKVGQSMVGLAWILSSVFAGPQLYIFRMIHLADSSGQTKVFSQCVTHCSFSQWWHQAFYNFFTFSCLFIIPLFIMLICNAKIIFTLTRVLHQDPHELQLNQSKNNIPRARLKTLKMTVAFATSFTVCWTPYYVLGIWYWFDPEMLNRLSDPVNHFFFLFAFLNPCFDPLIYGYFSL

| IC50 [1] | IC50 [2] | SMILES |
| --- | --- | --- |
| 170 nM | 160 nM | O=S(=O)(NCc1ccc(F)cc1)c1ccc2c(c1)nc(SCCN1CCOCC1)n2Cc1ccccc1 |
| 1200 nM | 1100 nM | CCSc1nc2cc(S(=O)(=O)NCc3ccc([N+](=O)[O-])cc3)ccc2n1Cc1ccccc1 |
| > 10000 nM | > 10000 nM | CCSc1nc2cc(S(=O)(=O)NCCN3CCOCC3)ccc2n1Cc1ccccc1 |
| 200 nM | 250 nM | CCSc1nc2cc(S(=O)(=O)NCc3ccc(F)cc3)ccc2n1Cc1ccccc1 |
| 280 nM | 230 nM | O=S(=O)(NCc1ccc(F)cc1)c1ccc2c(c1)nc(SCCc1ccccn1)n2Cc1ccccc1 |
| 810 nM | 490 nM | CCOC(=O)CSc1nc2cc(S(=O)(=O)NCc3ccc(F)cc3)ccc2n1Cc1ccccc1 |
| 330 nM | 280 nM | CCSc1nc2cc(S(=O)(=O)NCc3ccc(Cl)cc3)ccc2n1Cc1ccccc1 |
| 2000 nM | 1400 nM | CCOc1nc2cc(S(=O)(=O)NCc3ccc(F)cc3)ccc2n1Cc1ccsc1 |
| 530 nM | 670 nM | O=S(=O)(NCc1ccc(F)cc1)c1ccc2c(c1)nc(SCCNCc1ccccc1)n2Cc1ccccc1 |
| > 10000 nM | > 10000 nM | CCSc1nc2cc(S(=O)(=O)NCc3ccc(F)cc3)ccc2n1CCc1ccccc1 |

The remaining lines, values behind:

| SMILES | IC50 [1] | IC50 [2] |
| --- | --- | --- |
| O=S(=O)(NCc1ccc(F)cc1)c1ccc2c(c1)nc(SCCO)n2Cc1ccccc1 | 600 nM | 270 nM |
| CSc1nc2cc(S(=O)(=O)NCc3ccc(F)cc3)ccc2n1Cc1ccccc1 | 210 nM | 220 nM |
| CCOc1nc2cc(S(=O)(=O)NCc3ccc(F)cc3)ccc2n1Cc1cccc(Cl)c1 | 1900 nM | 880 nM |
| O=S(=O)(NCc1ccc(F)cc1)c1ccc2c(c1)nc(SCc1ccccn1)n2Cc1ccccc1 | 960 nM | 820 nM |
| O=S(=O)(NCc1ccc(F)cc1)c1ccc2c(c1)nc(NCCN1CCOCC1)n2Cc1ccccc1 | > 10000 nM | > 10000 nM |
| O=S(=O)(NCc1ccc(F)cc1)c1ccc2c(c1)nc(SCCc1cccnc1)n2Cc1ccccc1 | 140 nM | 120 nM |
| CCOc1nc2cc(S(=O)(=O)NCc3ccc(F)cc3)ccc2n1Cc1ccccc1 | 470 nM | 300 nM |
| O=S(=O)(NCc1ccc(F)cc1)c1ccc2c(c1)nc(SCc1ccncc1)n2Cc1ccccc1 | 240 nM | 320 nM |
| CCSc1nc2cc(S(=O)(=O)NCc3cccc(OC)c3)ccc2n1Cc1ccccc1 | 4000 nM | 4800 nM |
| O=S(=O)(NCc1ccc(F)cc1)c1ccc2c(c1)nc(OCCN1CCOCC1)n2Cc1ccccc1 | 3200 nM | 5800 nM |
| CCSc1nc2cc(S(=O)(=O)NCc3ccc(OC)cc3)ccc2n1Cc1ccccc1 | 940 nM | 1100 nM |
| CCOc1nc2cc(S(=O)(=O)NCc3ccc(F)cc3)ccc2n1CCN1CCOCC1 | 7200 nM | 2100 nM |
